Holding throughout (format): functional
The test system of assay [1] is Staphylococcus aureus. Put plainly: Antibacterial activity against Staphylococcus aureus ATCC 25923 after 24 hrs by broth dilution MIC assay. The settings on record: ATCC 25923, 24 h. The method, boiled down:
(§1)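 Broth serial dilution. For nanoparticle emulsions, the drug content is assumed equal to the amount used in the polymerization, expressed as µg drug per mL of undiluted emulsion.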

The subject of assay [2] is Staphylococcus aureus. In words: Antibacterial activity against methicillin-resistant Staphylococcus aureus ATCC 43300 after 24 hrs by broth dilution MIC assay. The settings on record: ATCC 43300, 24 h. The method, boiled down:
as §1
On the technique in general: In broth dilution the organism is exposed to a series of concentrations in liquid medium.

A further assay concerns Bacillus anthracis. In words: Antibacterial activity against Bacillus anthracis after 24 hrs by broth dilution MIC assay. The method, boiled down:
as §1

In brackets after ≈: the same amount, converted by molar mass.

For orientation: MIC means the smallest concentration in the dilution series that meets the test's criterion for growth inhibition. A lower MIC goes with inhibition by little substance. As for `C=CC(=O)O[C@@H]1[C@@H]2OC(C)(C)O[C@@H]2O[C@@H]1C(COC(C)=O)OC(=O)CCC(=O)N[C@@H]1C(=O)N2C1SC(C)(C)[C@@H]2C(=O)O` (stereo partly specified), the MIC with Staphylococcus aureus [1], against Staphylococcus aureus [2] and against Bacillus anthracis was above 256 µg/mL in each case.

As for `C=CC(=O)O[C@@H]1[C@@H]2OC(C)(C)O[C@@H]2O[C@@H]1C(COC(C)=O)OC(=O)CCC(=O)N1CCN(c2cc3c(cc2F)c(=O)c(C(=O)O)cn3C2CC2)CC1` (stereo partly specified) [CIPROFLOXACIN ACRYLATE], the MIC came out at 32 µg/mL (≈ 43.9 µM) in the assay with Staphylococcus aureus [1], 32 µg/mL (≈ 43.9 µM) against Staphylococcus aureus [2] and 16 µg/mL (≈ 21.9 µM) with Bacillus anthracis.

Turning to `C=CC(=O)O[C@@H]1[C@H]2OC(C)(C)O[C@H]2O[C@@H]1C(COC(=O)CCC(=O)O[C@H]1C(=O)N(SC(C)CC)[C@H]1c1ccccc1Cl)OC(=O)CCC(=O)O[C@H]1C(=O)N(SC(C)CC)[C@H]1c1ccccc1Cl` (stereo partly specified) [LACTAM MONOMER], the MIC with Staphylococcus aureus [1] is 128 µg/mL (≈ 127 µM); against Staphylococcus aureus [2], 128 µg/mL (≈ 127 µM); against Bacillus anthracis, 64 µg/mL (≈ 63.4 µM).

Consider `CC1(C)S[C@@H]2[C@H](NC(=O)Cc3ccccc3)C(=O)N2[C@H]1C(=O)O` [PENICILLIN G], for which the figures for the MIC with Staphylococcus aureus [1] and with Staphylococcus aureus [2] were 0.012 µg/mL (≈ 0.0359 µM) and 16 µg/mL (≈ 47.8 µM), respectively.

(Values after ChEMBL document CHEMBL1141612, “Glyconanobiotics: Novel carbohydrated nanoparticle antibiotics for MRSA and Bacillus anthracis” (2008).)
